Test results reported in ChEMBL document CHEMBL1142901, “Design and synthesis of pyrimido[4,5-b][1,4]benzothiazine derivatives, as potent 15-lipoxygenase inhibitors” (Bioorg Med Chem, 2007).

Assays:
[1] = Partition co-efficient, log P of the compound; assay type: physicochemical; conditions: octanol/water
[2] = Inhibition of soybean 15-lipoxygenase; set-up: species or system Glycine max
Method in brief: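 Soybean 15-lipoxygenase (final 167 U/mL, kept on ice) in 0.2 M borate buffer pH 9.00 with linoleic acid (134 µM) substrate. Activity followed as absorbance increase at 234 nm from 30 to 90 s after enzyme addition. Compounds added in ethanol (final 1%); ethanol-only uninhibited controls measured at regular intervals. IC50 by linear interpolation between points around 50% activity.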

Row | Structure (SMILES) | logP [1] | IC50 [2] [µM]
1 | Cc1nc(N2CCCC2)nc2c1Nc1ccccc1S2 | 2.49 | 48
2 | Cc1nc(N2CCC(C)CC2)nc2c1Nc1ccccc1S2 | 2.98 | 76
3 | CCN1CCN(c2nc(C)c3c(n2)Sc2ccccc2N3)CC1 | 2.19 | 34
4 | Cc1nc(N2CCOCC2)nc2c1Nc1ccccc1S2 | 1.7 | 53
5 | Cc1nc(N2CCC(O)CC2)nc2c1Nc1ccccc1S2 | 1.95 | > 200
6 | Cc1nc(N2CCN(c3ccccc3)CC2)nc2c1Nc1ccccc1S2 | 3.15 | > 200
7 | Cc1nc(N2CCCCC2)nc2c1Nc1ccccc1S2 | 2.74 | 58
8 | Cc1nc(N2CCN(C)CC2)nc2c1Nc1ccccc1S2 | 1.95 | 18
